Activity calls are given as the source filed them. The rule behind the calls is not given here.
Assays:
[1] = tested on: PC-12; test: Neuroprotective activity against etoposide-induced apoptosis in rat PC12 cells assessed as cell viability at 3 uM pretreated for 4 hrs followed by etoposide challenge measured after 48 hrs by PrestoBlue assay (reference value: 52.13 +/- 1.13%); assay type: functional; conditions: read-out: Activity
Procedure, shortened: (§1)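 PC12 cells were plated at 50000/well on collagen-coated plates and left overnight. They were pretreated 4 h with compound, then given 15 μg/mL etoposide. Viability was read at 48 h by PrestoBlue (ex 560/em 590 nm). n = 3, mean ± SEM, as % viability.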

[2] = tested on: PC-12; test: Neuroprotective activity against etoposide-induced apoptosis in rat PC12 cells assessed as increase in Bcl2/Bax ratio at 3 uM pretreated for 4 hrs followed by etoposide challenge measured after 24 hrs by Western blot method; assay type: functional
Procedure, shortened: (§2)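 PC12 cells were pretreated 4 h with compound before etoposide and lysed after 24 or 48 h. 50 μg protein was run on 10% SDS gel and blotted. Probes were Bcl-2 (1:1000), Bax (1:500) and actin, with HRP chemiluminescence and densitometric Bcl-2/Bax ratio. n = 2, mean ± SEM.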

[3] = target: T1, Glutamate [NMDA] receptor (Homo sapiens) (UniProt Q05586+Q12879+Q13224+O15399+O60391+Q14957+Q8TCU5); test: Antagonist activity at NMDA receptor in human IMR90-c4 cells assessed as decrease in NMDA-mediated reduction in cell viability at 30 uM by PrestoBlue assay; assay type: cell-based
Procedure, shortened: (§3)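 IMR90-c4 iPSCs differentiated to neurons (NSC, NPC, then 21 days maturation on poly-D-lysine/laminin). Neurons challenged with 500 μM NMDA. Viability read with PrestoBlue. n = 1 with 4 technical replicates, mean ± SEM.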

[4] = Neuroprotective activity against etoposide-induced apoptosis in human IMR90-c4 cells assessed as cell viability at 3 uM pretreated for 4 hrs followed by etoposide challenge measured after 36 hrs by PrestoBlue assay relative to control; assay type: functional; conditions: read-out: Activity
Procedure, shortened: (§4)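 IMR90-c4 iPSC-derived neurons were plated at 16000 cells/well on poly-D-lysine/laminin and matured. They were pretreated 4 h with compound, then given 15 μg/mL etoposide. Viability was read at 36 h by PrestoBlue fluorescence (ex 560/em 590 nm).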

[5] = tested on: IMR90-c4; test: Neuroprotective activity against etoposide-induced apoptosis in human IMR90-c4 cells assessed as increase in cell viability at 3 to 30 uM pretreated for 4 hrs followed by etoposide challenge measured after 36 hrs by PrestoBlue assay; assay type: functional, cell-based; procedure, shortened: as §4
[6] = tested on: SH-SY5Y; test: Neuroprotective activity against etoposide-induced apoptosis in human SH-SY5Y cells assessed as cell viability at 3 uM pretreated for 4 hrs followed by etoposide challenge measured after 12 to 48 hrs by PrestoBlue assay relative to control; assay type: functional; conditions: read-out: Activity
Procedure, shortened: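 SH-SY5Y cells were plated at 50000/well and left overnight at 37 °C, 5% CO2. They were pretreated 4 h with compound, then given etoposide; methods give 5 μg/mL read at 48 h, while the legend states 5 μM for 12 h. PrestoBlue fluorescence (ex 560/em 590 nm).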

[7] = tested on: PC-12; test: Induction of autophagy in rat PC12 cells at 3 uM after 48 hrs by MDC staining-based flow cytometric method relative to control; assay type: functional
Procedure, shortened: (§5)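 PC12 cells were treated for 48 h and then stained with 0.5 mM monodansylcadaverine for 30 min at 37 °C. Trypsinized cells were pooled with floating cells and resuspended in PBS/1% FBS. 10000 cells were read by flow cytometry in the FITC channel after gating out debris. MDC staining is expressed relative to vehicle.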

[8] = target: T1, Glutamate [NMDA] receptor (Homo sapiens); test: Antagonist activity at NMDA receptor in human IMR90-c4 cells assessed as decrease in NMDA-mediated reduction in cell viability at 0.1 to 10 uM by PrestoBlue assay; assay type: cell-based; procedure, shortened: as §3
[9] = tested on: PC-12; test: Neuroprotective activity against H2O2-induced apoptosis in rat PC12 cells assessed as increase in cell viability at 1 to 30 uM after 4 hrs by PrestoBlue assay; assay type: functional, cell-based
Procedure, shortened: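 PC12 cells were exposed to 400 μM H2O2 with compounds at 1–30 μM. Viability was measured after 4 h with PrestoBlue.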

[10] = tested on: PC-12; test: Neuroprotective activity against etoposide-induced apoptosis in rat PC12 cells assessed as increase in Bcl2/Bax ratio at 3 uM pretreated for 4 hrs followed by etoposide challenge measured after 48 hrs by Western blot method; assay type: functional, cell-based; procedure, shortened: as §2
[11] = tested on: PC-12; test: Neuroprotective activity in rat PC12 cells assessed as decrease in H2O2-induced reactive oxygen species generation at 10 uM by CellROX/DAPI-blue staining-based fluorescence microscopic method; assay type: functional, cell-based
Procedure, shortened: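 PC12 cells were grown in RPMI with 10% horse serum and 5% FBS on collagen-coated plates. ROS was induced with H2O2 and cells exposed to compound. Staining used CellROX green plus DAPI, imaged by fluorescence microscopy at 40×.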

[12] = tested on: PC-12; test: Induction of autophagy in rat PC12 cells assessed as increase in beclin 1 expression at 3 uM after 24 hrs by Western blot method relative to control; assay type: functional
Procedure, shortened: (§6)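 PC12 lysates were taken after 24 h of compound treatment. 50 μg protein was run on 10% SDS gel and transferred to nitrocellulose. Blots were blocked in 5% BSA, probed overnight at 4 °C with beclin 1 (1:2000) and actin (1:5000), then HRP secondary. Chemiluminescence was quantified by densitometry.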

[13] = tested on: PC-12; test: Induction of autophagy in rat PC12 cells at 10 uM after 48 hrs by MDC staining-based flow cytometric method relative to control; assay type: functional; procedure, shortened: as §5
[14] = target: T1, Glutamate [NMDA] receptor (Homo sapiens); test: Antagonist activity at NMDA receptor in human IMR90-c4 cells assessed as decrease in NMDA-mediated reduction in cell viability at 0.1 to 30 uM by PrestoBlue assay; assay type: cell-based
Procedure, shortened: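 Neurons differentiated from IMR90-c4 iPSCs over roughly 21 days, then challenged with 500 μM NMDA. Viability was read with PrestoBlue. n = 1 with 4 technical replicates; % viability given as mean ± SEM.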

[15] = tested on: PC-12; test: Neuroprotective activity against etoposide-induced apoptosis in rat PC12 cells assessed as increase in cell viability at 0.1 uM pretreated for 4 hrs followed by etoposide challenge measured after 48 hrs by PrestoBlue assay relative to control; assay type: functional, cell-based; procedure, shortened: as §1
[16] = Neuroprotective activity against etoposide-induced apoptosis in human IMR90-c4 cells assessed as increase in cell viability at 3 uM pretreated for 4 hrs followed by etoposide challenge measured after 36 hrs by PrestoBlue assay relative to control; assay type: functional; procedure, shortened: as §4
[17] = tested on: PC-12; test: Induction of autophagy in rat PC12 cells assessed as increase in beclin 1 expression after 24 hrs by Western blot method; assay type: functional, cell-based; procedure, shortened: as §6

## CCOC(=O)Nc1ccc(NCc2ccccc2C(F)(F)F)nc1N
[1]
  viability at 3 µM: 82.8%

## CCOC(=O)Nc1ccc(NCc2ccc(F)cc2)nc1N [FLUPIRTINE]
[2]
  Activity: 68%
[3]
  inhibition: Active
[4]
  viability at 3 µM: 70%
[5]
  Activity: Active
[6]
  viability at 3 µM: 69%
[7]
  fold change (FC): 2
[8]
  inhibition: inactive
[9]
  Activity: Active
[10]
  Activity: inactive
[11]
  Activity: Active
[1]
  viability at 3 µM: 79.5%
[12]
  Activity: 32%
[13]
  fold change (FC): 8

## CCOC(=O)Nc1ccc(NCc2ccc(C)cc2)nc1
[1]
  viability at 3 µM: 64.3%

## CCOC(=O)Nc1ccc(NCc2ccc(C)cc2)nc1N
[1]
  viability at 3 µM: 136%

## CCCOC(=O)Nc1ccc(NCc2ccc(F)cc2)nc1N
[1]
  viability at 3 µM: 46.7%

## CCOC(=O)Nc1ccc(NCc2ccccc2)nc1
[1]
  viability at 3 µM: 67.5%

## Nc1nc(NCc2ccc(F)cc2)ccc1NC(=O)OCc1ccccc1
[14]
  inhibition: inactive
[5]
  Activity: Active
[7]
  fold change (FC): 3
[15]
  Activity: Active
[9]
  Activity: inactive
[10]
  Activity: Active
[11]
  Activity: inactive
[1]
  viability at 3 µM: 81.2%
[16]
  Activity: 79%

## Nc1nc(NCc2ccc(F)cc2)ccc1NC(=O)OCCCl
[1]
  viability at 3 µM: 53.9%

## CCOC(=O)Nc1ccc(OCc2ccc(C(F)(F)F)cc2)nc1N
[4]
  viability at 3 µM: 65%
[17]
  Activity: Dose-dependent effect
[10]
  Activity: inactive

Source: ChEMBL document CHEMBL4028889 (2017)
